According to ChEMBL document CHEMBL1128451, “Synthesis and anti-DNA viral activities in vitro of certain 2,4-disubstituted-7-(2-deoxy-2-fluoro-beta-D-arabinofuranosyl)pyrrolo[2,3-d d pyrimidine nucleosides” (J Med Chem, 1995):
Values after ≈ are worked out from the molar mass of the structure shown.

Tests used:
[1] = Anti viral activity against 2.2.15 cells (concentration required to reduce the log phase cell growth by 50%).; type: cell-based; settings: human, 2.2.15 cells (HepG2-derived); read-out: TC50 (the source's name)
How it was run: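 Growing 2.2.15/HepG2 cells at 1.7×10^4/well, subconfluent on collagen-coated plates, given compound dilutions in quadruplicate. Drug medium refreshed every second day. Proliferation read on days 0, 4, 8 and 12; TC50 is the concentration giving 50% inhibition of proliferation after 12 days' exposure. Mean of three or more experiments.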

HepG2 = test: Ability to inhibit the episomal HBV-DNA in 2.2.15 cells.; type: functional, cell-based; settings: Homo sapiens
[2] = Visual cytotoxicity of stationary MRC-5 cells, median toxic concentration is evaluated by anti HCMV plaque reduction assay performed in MRC-5 cells using the AD169 strain of HCMV; type: cell-based, MRC5; settings: human, read-out: TC50 (the source's name)
How it was run: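 Stationary uninfected MRC-5 cells scored visually for cytotoxicity from 0 (none at 20-fold magnification) to 4 (cell sheet nearly destroyed); median toxic concentration reported.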

MRC5 [3] = test: Anti HCMV (human cytomegalovirus) activity in MRC-5 cells infected with […] strain of HCMV (plaque reduction assay).; type: functional, cell-based
[4] = Visual cytotoxicity of stationary HFF Cell line Hs68, median toxic concentration is evaluated by anti HCMV plaque reduction assay performed in HFF Cell line Hs 68; type: cell-based; settings: human, read-out: TC50 (the source's name)
How it was run: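 Stationary uninfected HFF Hs68 cells scored visually for cytotoxicity from 0 (none at 20-fold magnification) to 4 (cell sheet nearly destroyed); median toxic concentration reported.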

HFF [5] = test: Anti HCMV(human cytomegalovirus) activity in MRC-5 cells infected with DHPG-resistant D16 strain of HCMV(plaque reduction assay).; type: functional, cell-based
How it was run: (§1)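 Plaque reduction in MRC-5 cells, grown in MEM(E) with 10% FBS and passaged 1:2, infected with the DHPG-resistant D16 HCMV strain, a viral polymerase mutant. IC50 is the concentration reducing plaques by 50%, derived from a regression line of inhibition versus log concentration. Ganciclovir served as the positive control.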

[6] = Anti viral activity against vero cells (concentration required to reduce the log phase cell growth by 50%).; type: cell-based; settings: chlorocebus sabaeus, read-out: TC50 (the source's name)
How it was run: (§2)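 Log-phase Vero cells, 5000 cells per assay, exposed to compound for 4 days in quadruplicate. Growth measured by tetrazolium-based (CellTiter 96 aqueous) proliferation read-out; averaged data used to calculate TC50, the concentration reducing cell growth by 50%.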

[7] = Visual cytotoxicity of […], median toxic concentration is evaluated by anti HCMV plaque reduction assay performed in HFF Cell line Hs 68; type: cell-based; settings: human, read-out: TC50 (the source's name)
HFF [8] = test: Anti HCMV(human cytomegalovirus) activity in HFF cell line Hs 68 infected with […] strain of HCMV(plaque reduction assay).; type: functional, cell-based
How it was run: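 HCMV AD169 plaque reduction in diploid human foreskin fibroblast line Hs68, grown in MEM(E) with 10% FBS and passaged 1:2. IC50 is the concentration cutting plaque number by 50%, calculated by linear regression of inhibition against log drug concentration. Values are averages of three or more experiments. Ganciclovir was the positive control.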

[9] = Anti viral activity against MRC-5 cells (concentration required to reduce the log phase cell growth by 50%).; type: cell-based, MRC5; settings: human, read-out: TC50 (the source's name)
How it was run: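 Growing MRC-5 cells; growth inhibition measured with the CellTiter 96 aqueous proliferation assay. TC50 is the concentration reducing log-phase cell growth by 50%.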

Vero [10] = test: Ability to inhibit the Cytopathic effect of HSV-2 in vero cells.; type: functional, cell-based; settings: Chlorocebus sabaeus
Vero [11] = test: Ability to inhibit the Cytopathic effect of HSV-1 in vero cells.; type: functional, cell-based; settings: Chlorocebus sabaeus
[12] = Visual cytotoxicity of […], median toxic concentration is evaluated by plaque reduction assay performed in HFF Cell line Hs 68; type: cell-based; settings: human
MRC5 [13] = test: Plaque reduction performed using the DHPG- resistant D16 strain of HCMV in MRC-5 cell line; type: functional, cell-based; settings: Homo sapiens; how it was run: as §1
[14] = Visual cytotoxicity of stationary MRC-5 cells, median toxic concentration is evaluated by plaque reduction assay performed in DHPG- resistant D16 strain of HCMV; type: cell-based, MRC5; settings: human, read-out: TC50 (the source's name)
How it was run: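 Uninfected stationary MRC-5 cells were scored by eye for cytotoxicity, from 0 (none visible at 20-fold magnification) to 4 (cell sheet nearly destroyed). The value is the median toxic concentration.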

[15] = Anti viral activity against Vero cells (concentration required to reduce the log phase cell growth by 50%).; type: cell-based; settings: chlorocebus sabaeus, read-out: TC50 (the source's name); how it was run: as §2
HFF [16] = test: Plaque reduction and cytotoxicity performed in HFF cell line Hs 68; type: functional, cell-based; settings: Homo sapiens

Row | Structure (SMILES) | GI50 [1] | IC50 (HepG2) | CC50 [2] | IC50 (MRC5 [3]) | also measured
1 | Nc1ccn([C@H]2CC[C@@H](CO)O2)c(=O)n1 [ZALCITABINE] | 64 µg/mL (≈ 303 µM) | 2.1 µg/mL (≈ 9.94 µM) |  |  | 
2 | NSc1nc(N)nc2c1ccn2[C@@H]1O[C@H](CO)[C@@H](O)[C@@H]1F |  |  | > 100 µg/mL | > 100 µg/mL | 
3 | Nc1nc2c(ccn2[C@@H]2O[C@H](CO)[C@@H](O)[C@@H]2F)c(=O)[nH]1 | > 100 µg/mL | 60 µg/mL (≈ 211 µM) | > 100 µg/mL | 51 µg/mL (≈ 179 µM) | 
4 | Nc1nc(Cl)c2ccn([C@@H]3O[C@H](CO)[C@@H](O)[C@@H]3F)c2n1 |  |  | 32 µg/mL (≈ 106 µM) | > 100 µg/mL | 
5 | Nc1nc2c(ncn2COC(CO)CO)c(=O)[nH]1 [GANCICLOVIR] |  |  | > 1000 µg/mL | 3.2 µg/mL (≈ 12.5 µM) | CC50 [4]: > 1000 µg/mL; IC50 (HFF [5]): 52 µg/mL (≈ 204 µM); CC50 [6]: 270 µg/mL (≈ 1060 µM); CC50 [7]: > 1000 µg/mL; IC50 (HFF [8]): 4.4 µg/mL (≈ 17.2 µM); GI50 [9]: > 500 µg/mL
6 | Nc1nc(N)c2ccn(C3OC(CO)CC3F)c2n1 (stereo unspecified) | 149 µg/mL (≈ 558 µM) | > 30 µg/mL | > 100 µg/mL | > 100 µg/mL | IC50 (Vero [10]): > 100 µg/mL; IC50 (Vero [11]): > 100 µg/mL
7 | NC1=NC(=S)C2C=CN([C@@H]3O[C@H](CO)[C@@H](O)[C@@H]3F)C2=N1 (stereo partly specified) |  |  | > 50 µg/mL | > 50 µg/mL | 
8 | Nc1ncc2c(n1)N([C@@H]1O[C@H](CO)[C@@H](O)[C@@H]1F)CC2 |  |  | 32 µg/mL (≈ 118 µM) | > 100 µg/mL | 
9 | Nc1nc([SeH])c2ccn([C@@H]3O[C@H](CO)[C@@H](O)[C@@H]3F)c2n1 |  |  | 178 µg/mL (≈ 513 µM) | 10 µg/mL (≈ 28.8 µM) | 
10 | COc1nc(N)nc2c1ccn2[C@@H]1O[C@H](CO)[C@@H](O)[C@@H]1F |  |  | > 100 µg/mL | > 100 µg/mL | 
11 | Nc1ncc2ccn([C@@H]3O[C@H](CO)[C@@H](O)C3F)c2n1 (stereo partly specified) |  |  | > 100 µg/mL | 16 µg/mL (≈ 59.6 µM) | 
12 | Nc1nc(N)c2ccn([C@@H]3O[C@H](CO)[C@@H](O)[C@@H]3F)c2n1 | 630 µg/mL (≈ 2220 µM) | 0.7 µg/mL (≈ 2.47 µM) | > 100 µg/mL | 3.7 µg/mL (≈ 13.1 µM) | CC50 [12]: > 1000 µg/mL; IC50 (MRC5 [13]): 11 µg/mL (≈ 38.8 µM); IC50 (Vero [10]): 6.3 µg/mL (≈ 22.2 µM); GI50 [9]: 11.4 µg/mL (≈ 40.2 µM); CC50 [14]: > 100 µg/mL; CC50 [15]: 53 µg/mL (≈ 187 µM); IC50 (HFF [16]): 3.4 µg/mL (≈ 12 µM); IC50 (Vero [11]): 4.1 µg/mL (≈ 14.5 µM)
